Data taken from publication PMC6089219 (ACS chemical biology, 2018).
Blank lines part the entries; values can stand above or below the molecule they belong to.

Experiments:
human ALDH1A2 = target: T1, human ALDH1A2 (Homo sapiens, UniProt O94788); experiment: Differential scanning fluorimetry; assay type: binding; details: for DSF ΔTm (°C); (−) NAD: 200 μM compound, 4 μM ALDH1A2, absence of NAD, single experiment in quadruplicate
T1 sequence (O94788 27-518): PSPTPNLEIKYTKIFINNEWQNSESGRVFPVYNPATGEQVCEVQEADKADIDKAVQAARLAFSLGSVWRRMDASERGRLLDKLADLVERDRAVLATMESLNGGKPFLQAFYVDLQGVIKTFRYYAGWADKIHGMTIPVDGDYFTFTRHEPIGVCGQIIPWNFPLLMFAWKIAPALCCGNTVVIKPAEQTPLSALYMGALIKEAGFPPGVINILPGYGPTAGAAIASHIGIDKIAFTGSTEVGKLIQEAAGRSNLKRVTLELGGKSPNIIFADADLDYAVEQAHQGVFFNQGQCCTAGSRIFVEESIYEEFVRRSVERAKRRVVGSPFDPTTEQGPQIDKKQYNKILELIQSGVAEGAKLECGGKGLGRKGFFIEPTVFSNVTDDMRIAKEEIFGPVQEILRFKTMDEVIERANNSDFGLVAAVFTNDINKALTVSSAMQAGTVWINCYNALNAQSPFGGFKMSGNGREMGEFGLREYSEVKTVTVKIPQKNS
In short: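 Truncated human ALDH1A2 (residues 27–518) expressed in E. coli BL21Star (DE3), His-tag removed by PreScission protease, purified as a tetramer. Fluorescence read at 620 nm (ROX channel) during thermal melt, in quadruplicate. ΔTm taken against unliganded enzyme with 2% DMSO.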

crystal structure = target: the molecule itself; experiment: crystal structure

Molecule: O=C(NCCCCCCCCNC(=O)C(Cl)Cl)C(Cl)Cl [WIN18,446, reference compound]
- DSF ΔTm (°C); (−) NAD (human ALDH1A2): 7.6 ± 0.17 °C

- DSF ΔTm (°C); (+) NAD (human ALDH1A2; 1 mM NAD+ alone, no inhibitor): 2.6 ± 0.04 °C
Molecule: NC(=O)c1ccc[n+]([C@@H]2O[C@H](COP(=O)([O-])OP(=O)(O)OC[C@H]3O[C@@H](n4cnc5c(N)ncnc54)[C@H](O)[C@@H]3O)[C@@H](O)[C@H]2O)c1 [NAD]

- DSF ΔTm (°C); (−) NAD (human ALDH1A2): 5.4 ± 0.15 °C
Molecule: CS(=O)(=O)c1ccc(-c2nn(-c3ccc(C#N)cc3)cc2C(=O)Nc2cccc(F)c2)cc1 [CM121]

B1: human ALDH1A2 (residues 27-518) (enzyme, UniProt O94788 27-518, looked up)
chain: T1 sequence (O94788 27-518)
- stoichiometry N (crystal structure): 4
